Measured values as given in ChEMBL document CHEMBL4265911, “The synthesis and kinetic evaluation of aryl α-aminophosphonates as novel inhibitors of T. cruzi trans-sialidase” (Eur J Med Chem, 2018).

Key:
Trans-sialidase [1] = biological target: T1, Trans-sialidase (Trypanosoma cruzi, UniProt Q26964); assay: Non-competitive inhibition of recombinant HisA-tagged Trypanosoma cruzi trans-sialidase expressed in Escherichia coli BL21 (DE3) using varying levels of MuNANA as substrate by Lineweaver-burk plot analysis
T1 sequence (Q26964 whole entry): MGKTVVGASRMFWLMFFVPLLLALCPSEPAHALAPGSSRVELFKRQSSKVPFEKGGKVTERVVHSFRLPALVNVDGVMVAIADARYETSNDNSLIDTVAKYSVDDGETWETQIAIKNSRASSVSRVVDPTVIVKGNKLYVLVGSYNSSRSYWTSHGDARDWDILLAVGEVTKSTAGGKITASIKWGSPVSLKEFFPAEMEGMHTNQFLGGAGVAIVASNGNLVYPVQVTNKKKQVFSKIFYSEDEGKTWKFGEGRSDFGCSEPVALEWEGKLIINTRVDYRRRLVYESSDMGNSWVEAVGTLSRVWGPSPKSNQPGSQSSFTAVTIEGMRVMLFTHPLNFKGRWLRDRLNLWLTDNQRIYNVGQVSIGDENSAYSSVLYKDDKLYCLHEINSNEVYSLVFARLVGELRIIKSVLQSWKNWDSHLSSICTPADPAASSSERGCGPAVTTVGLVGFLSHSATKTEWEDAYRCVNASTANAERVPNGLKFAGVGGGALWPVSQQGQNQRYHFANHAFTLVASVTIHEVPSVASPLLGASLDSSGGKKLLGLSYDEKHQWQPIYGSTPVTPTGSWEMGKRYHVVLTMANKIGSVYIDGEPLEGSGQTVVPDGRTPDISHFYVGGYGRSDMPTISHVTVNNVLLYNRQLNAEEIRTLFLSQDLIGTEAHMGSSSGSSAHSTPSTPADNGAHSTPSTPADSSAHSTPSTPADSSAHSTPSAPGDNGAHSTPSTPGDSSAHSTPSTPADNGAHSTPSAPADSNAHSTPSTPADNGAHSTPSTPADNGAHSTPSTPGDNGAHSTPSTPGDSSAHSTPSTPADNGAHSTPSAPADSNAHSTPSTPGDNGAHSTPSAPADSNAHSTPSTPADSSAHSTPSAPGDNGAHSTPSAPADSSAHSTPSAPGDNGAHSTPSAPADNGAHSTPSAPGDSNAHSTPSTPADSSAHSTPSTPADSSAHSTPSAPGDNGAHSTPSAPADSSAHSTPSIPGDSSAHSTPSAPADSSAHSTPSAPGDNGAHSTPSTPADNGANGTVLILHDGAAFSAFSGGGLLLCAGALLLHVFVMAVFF
In short: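 TcTS residual hydrolytic activity was measured with MuNANA at 0–400 µM across several set inhibitor concentrations, using the fluorometric method at 35°C and pH 7.5. Km/Vmax came from nonlinear fitting. Ki was fitted with competitive, non-competitive, uncompetitive and mixed models, and the best-fitting model was assigned as the mode. Lineweaver-Burk double-reciprocal plots were made at each inhibitor level.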

Trans-sialidase [2] = biological target: T1, Trans-sialidase; assay: Inhibition of recombinant HisA-tagged Trypanosoma cruzi trans-sialidase expressed in Escherichia coli BL21 (DE3) using MuNANA as substrate pretreated for 10 mins followed by substrate addition by fluorescence assay
In short: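 Continuous fluorometric hydrolysis assay at 35°C in 20mM Tris-HCl, 50mM NaCl, pH 7.5, 0.01% Triton X100. TcTS (50 µg/mL) was preincubated 10 min with at least seven inhibitor levels (1 µM–15 mM), then MuNANA (200 µM) was added. 4-Methylumbelliferone was read at ex 360/em 460 nm, with rate taken as the linear-region slope. IC50 was set at 50% activity loss versus the no-inhibitor control; n=3 independent experiments.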

Trans-sialidase [3] = biological target: T1, Trans-sialidase; assay: Inhibition of recombinant Trypanosoma cruzi trans-sialidase expressed in Escherichia coli BL21 (DE3) using MuNANA as substrate after 10 mins in presence of [D-glucose-1-14C]lactose by liquid scintillation counting method
[4] = Solubility of the compound in pH 7.5 Tris-HCl buffer at >7.5 mM; format: physicochemical
Trans-sialidase [5] = biological target: T1, Trans-sialidase; assay: Inhibition of Trypanosoma cruzi trans-sialidase
In short: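 TcTS, point-mutated to aid crystallisation and expressed in E. coli BL21(DE3), at 50 µg/mL; pre-incubated 10 min at 35°C with ≥7 inhibitor levels (1 µM–15 mM). MuNANA (200 µM) then added. Buffer: 20 mM Tris-HCl, 50 mM NaCl, pH 7.5, 0.01% Triton X100. Continuous fluorescence (ex 360/em 460 nm), slope RFU/min. IC50 versus no-inhibitor control; n=3 independent experiments.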

Trans-sialidase [6] = biological target: T1, Trans-sialidase; assay: Inhibition of Trypanosoma cruzi trans-sialidase using CF3MuSA as substrate by UV/visible spectrophotometric method
[7] = Selectivity ratio of IC50 for Streptococcus pneumoniae neuraminidase A to IC50 for recombinant HisA-tagged Trypanosoma cruzi trans-sialidase expressed in Escherichia coli BL21 (DE3)
Sialidase A = Sialidase A (Streptococcus pneumoniae, UniProt P62575); assay: Inhibition of Streptococcus pneumoniae neuraminidase A using MuNANA as substrate pretreated for 10 mins followed by substrate addition by fluorescence assay
[8] = Selectivity ratio of IC50 for Clostridium perfringens neuraminidase to IC50 for recombinant HisA-tagged Trypanosoma cruzi trans-sialidase expressed in Escherichia coli BL21 (DE3)
Sialidase = biological target: T2, Sialidase (Clostridium perfringens, UniProt P10481); assay: Inhibition of Clostridium perfringens neuraminidase using MuNANA as substrate pretreated for 10 mins followed by substrate addition by fluorescence assay
T2 sequence (P10481 whole entry): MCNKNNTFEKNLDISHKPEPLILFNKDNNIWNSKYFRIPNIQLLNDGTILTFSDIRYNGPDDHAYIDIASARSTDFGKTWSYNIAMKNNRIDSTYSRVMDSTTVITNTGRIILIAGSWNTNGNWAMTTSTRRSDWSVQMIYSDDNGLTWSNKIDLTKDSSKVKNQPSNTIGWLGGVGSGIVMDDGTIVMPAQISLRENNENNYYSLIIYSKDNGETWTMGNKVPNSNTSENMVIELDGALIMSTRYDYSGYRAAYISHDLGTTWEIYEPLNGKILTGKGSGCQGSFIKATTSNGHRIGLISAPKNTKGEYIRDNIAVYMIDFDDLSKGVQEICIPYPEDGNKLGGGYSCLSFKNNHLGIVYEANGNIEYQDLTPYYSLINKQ

[9] = compound: OC[C@@H](O)[C@@H](O[C@@H]1O[C@H](CO)[C@H](O)[C@H](O)[C@H]1O)[C@H](O)[C@@H](O)CO; assay: Inhibition of recombinant HisA-tagged Trypanosoma cruzi trans-sialidase expressed in Escherichia coli BL21 (DE3) using 3-sialyl-lactose as donor measured after 15 mins by HPAEC-PAD

Chain of Sialidase A (P62575 whole entry): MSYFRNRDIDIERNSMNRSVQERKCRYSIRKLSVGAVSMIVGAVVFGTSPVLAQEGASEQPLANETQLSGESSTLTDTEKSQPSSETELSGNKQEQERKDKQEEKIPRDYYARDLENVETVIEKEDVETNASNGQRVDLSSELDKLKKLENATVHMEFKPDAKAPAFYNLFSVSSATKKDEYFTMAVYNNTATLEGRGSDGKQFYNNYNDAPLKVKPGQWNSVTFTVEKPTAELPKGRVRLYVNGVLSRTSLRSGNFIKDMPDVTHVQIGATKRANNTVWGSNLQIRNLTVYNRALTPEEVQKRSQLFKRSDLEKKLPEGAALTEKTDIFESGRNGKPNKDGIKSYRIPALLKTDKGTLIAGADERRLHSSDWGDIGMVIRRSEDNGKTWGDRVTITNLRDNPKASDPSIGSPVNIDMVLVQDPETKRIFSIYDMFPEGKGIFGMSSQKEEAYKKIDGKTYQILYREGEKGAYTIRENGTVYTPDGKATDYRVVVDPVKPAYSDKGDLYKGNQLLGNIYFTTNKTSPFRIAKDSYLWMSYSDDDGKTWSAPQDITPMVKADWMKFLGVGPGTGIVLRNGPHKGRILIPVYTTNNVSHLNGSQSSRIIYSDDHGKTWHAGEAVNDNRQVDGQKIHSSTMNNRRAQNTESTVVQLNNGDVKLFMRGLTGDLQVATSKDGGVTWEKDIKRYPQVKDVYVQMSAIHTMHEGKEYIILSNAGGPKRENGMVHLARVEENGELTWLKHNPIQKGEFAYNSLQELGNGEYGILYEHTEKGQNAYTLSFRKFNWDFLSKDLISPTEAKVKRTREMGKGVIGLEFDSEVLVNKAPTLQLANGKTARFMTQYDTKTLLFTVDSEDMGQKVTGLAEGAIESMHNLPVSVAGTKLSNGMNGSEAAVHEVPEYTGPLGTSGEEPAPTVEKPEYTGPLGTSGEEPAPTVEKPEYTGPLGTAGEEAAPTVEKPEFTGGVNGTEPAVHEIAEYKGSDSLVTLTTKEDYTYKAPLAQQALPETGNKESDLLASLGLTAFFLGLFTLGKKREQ

**Q.** Which Ki (Trans-sialidase [1]) does the source give for `O=P(O)(O)C(Nc1cccc2ccccc12)c1ccccc1` (racemic) here?
**A.** 430 µM

**Q.** What about the IC50 (Trans-sialidase [2]) of the same molecule?
**A.** 470 µM

**Q.** For `CC(=O)N[C@H]1[C@H]([C@H](O)[C@H](O)CO)OC(C(=O)O)=C[C@@H]1O` [NEU5AC2EN], which Ki (Trans-sialidase [3]) is on record?
**A.** 12300 µM

**Q.** For `O=P(O)(O)C(Nc1cccc2ccccc12)c1ccc(Cl)cc1` (racemic), which IC50 (Trans-sialidase [2]) is on record?
**A.** 710 µM

**Q.** For `CC(=O)Nc1ccc(C(Nc2cccc3ccccc23)P(=O)(O)O)cc1` (racemic), which Ki (Trans-sialidase [1]) is on record?
**A.** 190 µM

**Q.** What about the IC50 (Trans-sialidase [2]) of the same molecule?
**A.** 230 µM

**Q.** For `O=P(O)(O)C(Nc1ccccc1)c1ccccc1` (racemic), which IC50 (Trans-sialidase [2]) is on record?
**A.** > 7500 µM

**Q.** And the solubility [4]?
**A.** Soluble

**Q.** Which Ki (Trans-sialidase [5]) does the source give for `Cc1ncc(COP(=O)(O)O)c(C=O)c1O` [PYRIDOXAL PHOSPHATE ANHYDROUS] here?
**A.** 7300 µM

**Q.** For `O=P(O)(O)C(Nc1cccc2ccccc12)c1cc(C(F)(F)F)cc(C(F)(F)F)c1` (racemic), which IC50 (Trans-sialidase [2]) is on record?
**A.** 2350 µM

**Q.** For `O=P(O)(O)C(Nc1ccc2ccccc2c1)c1ccccc1` (racemic), which IC50 (Trans-sialidase [2]) is on record?
**A.** 510 µM

**Q.** With `O=P(O)(O)C(Nc1cccc(-c2ccccc2)c1)c1ccccc1` (racemic) as the molecule, how does the IC50 (Trans-sialidase [2]) read?
**A.** 5580 µM

**Q.** For `O=P(O)(O)C(Nc1cccc2ccccc12)c1ccc(C(F)(F)F)cc1` (racemic), which IC50 (Trans-sialidase [2]) is on record?
**A.** 290 µM

**Q.** With `O=P(O)(O)C(Nc1ccccc1-c1ccccc1)c1ccccc1` (racemic) as the molecule, how does the IC50 (Trans-sialidase [2]) read?
**A.** 630 µM

**Q.** With `Cc1ccc(S(=O)(=O)Nc2ccc(C(=O)/C=C/c3ccc(O)c(O)c3)cc2)cc1` as the molecule, how does the IC50 (Trans-sialidase [6]) read?
**A.** 0.9 µM

**Q.** With `COc1ccc(C(Nc2cccc3ccccc23)P(=O)(O)O)cc1` (racemic) as the molecule, how does the IC50 (Trans-sialidase [2]) read?
**A.** 270 µM

**Q.** With `O=[N+]([O-])c1ccc(C(Nc2cccc3ccccc23)P(=O)(O)O)cc1` (racemic) as the molecule, how does the Ratio IC50 [7] read?
**A.** 7 to 12

**Q.** What about the IC50 (Sialidase A) of the same molecule?
**A.** 1410 µM

**Q.** What about the Ki (Trans-sialidase [1]) of the same molecule?
**A.** 140 µM

**Q.** And the IC50 (Trans-sialidase [2])?
**A.** 210 µM

**Q.** What about the Ratio IC50 [8] of the same molecule?
**A.** 7 to 12

**Q.** What about the IC50 (Sialidase) of the same molecule?
**A.** 2390 µM

B1: Trans-sialidase (Trypanosoma cruzi), Q26964 (protein)
chain: T1 sequence (Q26964 whole entry)
**Q.** For B1, which Km [9] is on record?
**A.** 260 µM
